ChEMBL document CHEMBL1240411, “Synthesis and evaluation of anti-Toxoplasma gondii and antimicrobial activities of thiosemicarbazides, 4-thiazolidinones and 1,3,4-thiadiazoles” (Eur J Med Chem, 2010)
Converted amounts (≈) assume the structure as drawn.

Legend:
[1] = test system: Toxoplasma gondii; assay: Antimicrobial activity against tachyzoites of Toxoplasma gondii RH infected in Vero cells assessed as reduction of infected cells at 1 mM after 24 hrs relative to control; assay type: functional; set-up: scale not given: the % may be the effect or the level left
Summary of the method: (§1)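 T. gondii RH tachyzoites were taken from mouse intraperitoneal passage. Vero cells were infected at 10:1 parasite:host for 1 h, PBS-washed, then held 24 h at 37 °C in medium 199 + 5% FCS. Compound exposure was 24 h at 37 °C. Cells were Bouin-fixed, Giemsa-stained and light-microscopy scored (≥400 cells) for % infected cells. Student's t-test, P<0.05. 13 assays in triplicate.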

[2] = test system: Toxoplasma gondii; assay: Antimicrobial activity against tachyzoites of Toxoplasma gondii RH infected in Vero cells assessed as reduction of infected cells at 10 mM after 24 hrs relative to control; assay type: functional; set-up: scale not given: the % may be the effect or the level left; summary of the method: as §1
[3] = test system: Staphylococcus aureus; assay: Antibacterial activity against Staphylococcus aureus UFPEDA 02 after 24 to 48 hrs by serial dilution method; assay type: functional
[4] = test system: Toxoplasma gondii; assay: Antimicrobial activity against tachyzoites of Toxoplasma gondii RH infected in Vero cells assessed as reduction of infected cells after 24 hrs; assay type: functional; conditions: read-out: LD50 (the source's name)
Summary of the method: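 RH tachyzoites came from intraperitoneal passage in Swiss mice, harvested at 48 h. Vero cells were infected at a 10:1 parasite:host ratio for 1 h, washed with PBS and grown 24 h at 37 °C in medium 199 with 5% FCS. Compounds were then added at 0.1, 1 and 10 mM for 24 h. Cells were Bouin-fixed and Giemsa-stained, and at least 400 cells were counted by light microscopy. Mean ± SD, n = 3; Student's t-test.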

[5] = Cytotoxicity against african green monkey Vero cells after 24 hrs; assay type: cell-based; conditions: chlorocebus sabaeus, read-out: LD50
[6] = test system: Bacillus subtilis; assay: Antibacterial activity against Bacillus subtilis UFPEDA 16 after 24 to 48 hrs by serial dilution method; assay type: functional
[7] = Cytotoxicity against african green monkey Vero cells infected with tachyzoites of Toxoplasma gondii RH after 24 hrs; assay type: cell-based; conditions: chlorocebus sabaeus, read-out: LD50
Summary of the method: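 Vero cells were infected with RH tachyzoites (10:1, 1 h), washed and incubated 24 h. They were then exposed 24 h to compound over 0.01–10 mM, in triplicate. Viability was scored by trypan blue exclusion, and LD50 was obtained by non-linear regression.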

[8] = test system: Staphylococcus aureus; assay: Antibacterial activity against Staphylococcus aureus UFPEDA 02 by disc diffusion method; assay type: functional
Summary of the method: (§2)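 Disc diffusion: discs holding known amounts of agent were laid on agar seeded with a standardized microbial suspension. DMSO discs (CH₂Cl₂ for ketoconazole tests) served as negative controls. Read-out was mean zone of inhibition (mm). Run in triplicate, repeated if results differed.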

[9] = test system: Toxoplasma gondii; assay: Antimicrobial activity against tachyzoites of Toxoplasma gondii RH infected in Vero cells assessed as reduction of infected cells at 0.1 mM after 24 hrs relative to control; assay type: functional; set-up: scale not given: the % may be the effect or the level left; summary of the method: as §1
[10] = test system: Bacillus subtilis; assay: Antibacterial activity against Bacillus subtilis UFPEDA 16 by disc diffusion method; assay type: functional; summary of the method: as §2
[11] = test system: Aspergillus niger; assay: Antifungal activity against Aspergillus niger UFPEDA 2003 by disc diffusion method; assay type: functional; summary of the method: as §2
[12] = test system: Mycolicibacterium smegmatis; assay: Antibacterial activity against Mycobacterium smegmatis UFPEDA 71 after 24 to 48 hrs by serial dilution method; assay type: functional
[13] = test system: Mycolicibacterium smegmatis; assay: Antibacterial activity against Mycobacterium smegmatis UFPEDA 71 by disc diffusion method; assay type: functional; summary of the method: as §2
[14] = test system: Candida albicans; assay: Antifungal activity against Candida albicans UFPEDA 1007 after 24 to 48 hrs by serial dilution method; assay type: functional
Summary of the method: (§3)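 Only compounds giving a disc-diffusion mean inhibition zone of at least 18 mm were carried to MIC. Nistatin and ketoconazole served as antifungal references.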

[15] = test system: Candida; assay: Antifungal activity against Candida sp. UFPEDA 2224 after 24 to 48 hrs by serial dilution method; assay type: functional; summary of the method: as §3
[16] = test system: Aspergillus niger; assay: Antifungal activity against Aspergillus niger UFPEDA 2003 after 24 to 48 hrs by serial dilution method; assay type: functional; summary of the method: as §3
[17] = test system: Candida; assay: Antifungal activity against Candida sp. UFPEDA 2224 by disc diffusion method; assay type: functional; summary of the method: as §2
[18] = test system: Candida albicans; assay: Antifungal activity against Candida albicans UFPEDA 1007 by disc diffusion method; assay type: functional; summary of the method: as §2
[19] = test system: Escherichia coli; assay: Antibacterial activity against Escherichia coli UFPEDA 224 after 24 to 48 hrs by serial dilution method; assay type: functional
[20] = test system: Escherichia coli; assay: Antibacterial activity against Escherichia coli UFPEDA 224 by disc diffusion method; assay type: functional; summary of the method: as §2

Row | Molecule | Activity [1] [%] | Activity [2] [%] | MIC [3] [µg/mL] | LC50 [4] [µM] | CC50 at 24 h [5] [µM] | MIC [6] [µg/mL] | CC50 at 24 h [7] [µM] | Activity [9] [%] | further results
1 | COc1ccc(NC(=S)NNC(=O)c2nc[nH]c2C)cc1 | 12 | 0 | 210 (≈ 688 µM) | 60 | 1000 | 160 (≈ 524 µM) | 70 | 22 | inhibition zone (IZ) [8]: 19 mm; inhibition zone (IZ) [10]: 22 mm
2 | Cc1[nH]cnc1C(=O)N/N=C1\SC(CC(=O)O)C(=O)N1c1ccc(F)cc1 (stereo not drawn) | 22 | 0 | – | 100 | 5000 | – | 1000 | 59 | inhibition zone (IZ) [11]: 18 mm
3 | Cc1[nH]cnc1C(=O)NNC(=S)Nc1ccc(Cl)cc1 | 8 | 1 | 190 (≈ 613 µM) | 60 | > 10000 | 130 (≈ 420 µM) | 60 | 11 | MIC [12]: 150 µg/mL (≈ 484 µM); inhibition zone (IZ) [8]: 25 mm; inhibition zone (IZ) [13]: 21 mm; inhibition zone (IZ) [10]: 29 mm
4 | CO[C@H]1/C=C/O[C@@]2(C)Oc3c(C)c(O)c4c(O)c(c(/C=N/N5CCN(C)CC5)c(O)c4c3C2=O)NC(=O)/C(C)=C\C=C\[C@H](C)[C@H](O)[C@@H](C)[C@@H](O)[C@@H](C)[C@H](OC(C)=O)[C@@H]1C [RIFAMPIN] | – | – | – | – | – | – | – | – | MIC [12]: 55 µg/mL (≈ 66.8 µM)
5 | Nc1ccc(S(=O)(=O)Nc2ncccn2)cc1 [SULFADIAZINE] | 48 | 36 | – | 6000 | > 10000 | – | > 10000 | 64 | –
6 | NYSTATIN | – | – | – | – | – | – | – | – | MIC [14]: 50 µg/mL; MIC [15]: 50 µg/mL; MIC [16]: 50 µg/mL
7 | COc1ccc(Nc2nnc(-c3nc[nH]c3C)s2)cc1 | 14 | 0 | – | 50 | > 10000 | – | 100 | 28 | –
8 | Cc1[nH]cnc1-c1nnc(Nc2ccc(F)cc2)s1 | 6 | 3 | – | 50 | > 10000 | – | 70 | 22 | –
9 | Cc1[nH]cnc1C(=O)N/N=C1\SC(CC(=O)O)C(=O)N1c1ccccc1 (stereo not drawn) | 42 | 0 | 250 (≈ 670 µM) | 1500 | 5000 | 270 (≈ 723 µM) | 5000 | 69 | inhibition zone (IZ) [8]: 19 mm; inhibition zone (IZ) [10]: 27 mm
10 | Cc1[nH]cnc1C(=O)N/N=C1\SC(CC(=O)O)C(=O)N1c1ccc(Cl)cc1 (stereo not drawn) | 51 | 0.19 | – | 1500 | > 10000 | – | 1000 | 63 | MIC [14]: 280 µg/mL (≈ 687 µM); MIC [15]: 300 µg/mL (≈ 736 µM); inhibition zone (IZ) [17]: 20 mm; inhibition zone (IZ) [18]: 20 mm
11 | Cc1[nH]cnc1-c1nnc(Nc2ccccc2)s1 | 10 | 0.36 | – | 50 | > 10000 | – | 600 | 13 | –
12 | NC(=O)NO [HYDROXYUREA] | 4 | 1 | – | 500 | > 10000 | – | > 10000 | 53 | –
13 | Cc1[nH]cnc1C(=O)NNC(=S)Nc1ccc(F)cc1 | 8 | 0 | 190 (≈ 648 µM) | 50 | 10000 | 130 (≈ 443 µM) | 60 | 14 | MIC [19]: 250 µg/mL (≈ 852 µM); inhibition zone (IZ) [20]: 21 mm; MIC [12]: 160 µg/mL (≈ 545 µM); inhibition zone (IZ) [8]: 20 mm; inhibition zone (IZ) [13]: 20 mm; inhibition zone (IZ) [10]: 28 mm
14 | O=C(N[C@H](CO)[C@H](O)c1ccc([N+](=O)[O-])cc1)C(Cl)Cl [CHLORAMPHENICOL] | – | – | 35 (≈ 108 µM) | – | – | 30 (≈ 92.8 µM) | – | – | –
15 | Cc1[nH]cnc1C(=O)NNC(=S)Nc1ccccc1 | 6 | 0 | 190 (≈ 690 µM) | 50 | 1000 | 140 (≈ 508 µM) | 50 | 18 | inhibition zone (IZ) [8]: 18 mm; inhibition zone (IZ) [10]: 27 mm
16 | COc1ccc(N2C(=O)C(CC(=O)O)S/C2=N\NC(=O)c2nc[nH]c2C)cc1 (stereo not drawn) | 17 | 0 | – | 500 | 5000 | – | 1000 | 73 | –
17 | CC(=O)N1CCN(c2ccc(OCC3COC(Cn4ccnc4)(c4ccc(Cl)cc4Cl)O3)cc2)CC1 (stereo not drawn) [KETOCONAZOLE] | – | – | – | – | – | – | – | – | MIC [14]: 25 µg/mL (≈ 47 µM); MIC [15]: 40 µg/mL (≈ 75.3 µM)
18 | Cc1[nH]cnc1-c1nnc(Nc2ccc(Cl)cc2)s1 | 8 | 1 | – | 50 | > 10000 | – | 80 | 12 | –
